KCNQ1 pot – potentiators or activators of KCNQ1 channel, primary screen, cell-based, thallium flux, high-throughput; Potassium voltage-gated channel subfamily KQT member 1 (Homo sapiens), P51787; CHO-K1 KCNQ1, thallium flux FluxOR fluorescence; stronger effect = higher value; B-score at 10 µM; 310,000 compounds, 0.35% hits;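 active = fluorescence ratio B-score, a plate-corrected score, at least three library SD, with initial intensity B-score within 5 SD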
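Material: CHO-K1 cells stably expressing KCNQ1. Medium: assay buffer for compound exposure, DMSO matched across wells. Reagent: K+/Tl+ depolarizing stimulus. Compound dosing: single-concentration screen. Times: 37 °C overnight plating, 90-min dark dye load, 20-min compound pretreatment. Technique: FluxOR Tl+ flux fluorescence.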
hERG protect – hERG rescue from dofetilide block, primary screen, cell-based, CHO-hERG, FluxOR thallium flux, dofetilide IC70; Voltage-gated inwardly rectifying potassium channel KCNH2 (Homo sapiens), Q12809; dofetilide IC70 present; activation (rescue from dofetilide block), less the hit threshold, % at 10 µM; 310,000 compounds, 0.51% hits;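 active = activation above the mean of controls blocked by dofetilide plus 5 SD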;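 note: thallium influx through hERG after potassium depolarization seen as dye fluorescence rise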
Kir21 inh – inhibitors of mouse Kir2.1 inward-rectifier potassium channel. HEK293-Kir2.1, FluxOR thallium flux fluorescence; stronger effect = lower value. B-score at 10 µM. 310,000 compounds, 0.85% hits;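 active = fluorescence ratio B-score at or below minus 3 SD of library scores, with starting-brightness B-score within 2 SD, cut at about -4.2 in these data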;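 note: channel flux triggered by added potassium and thallium sulfate stimulus; B-score of peak minus minimum fluorescence over baseline after thallium stimulus; more negative B-score means stronger Kir2.1 block with less thallium influx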
KCNK9 inh – KCNK9 potassium channel inhibitors, primary screen, HEK293 cells, thallium flux | AID 488922, 2010 | FluxOR thallium flux fluorescence; stronger effect = lower value | 310,000 compounds, 1.2% hits | Potassium channel subfamily K member 9 (Homo sapiens), Q9NPC2 | B-score at 10 µM;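 active = ratio B-score over 3 SD below the library mean, with starting fluorescence within 5 SD of its mean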;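 note: negative B-score means less thallium flux so channel inhibition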
Target sequence (Q9NPC2 whole entry, looked up): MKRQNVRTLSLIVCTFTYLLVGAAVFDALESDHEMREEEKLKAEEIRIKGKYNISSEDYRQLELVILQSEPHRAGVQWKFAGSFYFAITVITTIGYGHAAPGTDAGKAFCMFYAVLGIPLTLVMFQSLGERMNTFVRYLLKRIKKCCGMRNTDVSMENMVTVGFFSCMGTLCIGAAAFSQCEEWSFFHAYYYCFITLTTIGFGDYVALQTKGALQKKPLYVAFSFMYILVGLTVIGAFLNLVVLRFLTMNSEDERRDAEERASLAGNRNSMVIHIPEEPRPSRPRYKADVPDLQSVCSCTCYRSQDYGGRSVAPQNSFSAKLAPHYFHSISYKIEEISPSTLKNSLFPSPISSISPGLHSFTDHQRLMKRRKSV
KCNK3 inh – human KCNK3 channel inhibitors, primary screen, CHO cells, FluxOR thallium flux, B-score | FluxOR fluorescence; stronger effect = lower value | Potassium channel subfamily K member 3 (Homo sapiens), O14649 | 340,000 compounds, 0.84% hits | B-score at 10 µM;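 active = B-score under library mean minus 4 SD, starting fluorescence ratio at most library mean plus 5 SD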;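 note: more negative B-score means stronger inhibition of thallium flux through KCNK3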
KCNQ1 block – inhibitors of human KCNQ1 channel, primary screen, cell-based, thallium flux, high-throughput | Potassium voltage-gated channel subfamily KQT member 1 (Homo sapiens), P51787 | B-score at 10 µM | CHO-K1 KCNQ1, FluxOR thallium flux fluorescence; stronger effect = higher value | 310,000 compounds, 1.3% hits;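 active = compounds whose thallium flux B-score, printed positive for inhibition, exceeds three library SD while starting fluorescence stays within three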;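 note: channel opened by potassium depolarization with thallium stimulus after 20 min compound exposure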
KCNK9 inh conf – KCNK9 potassium channel inhibitors, confirmation, HEK293 cells, thallium flux, duplicate | shares compounds with KCNK9 inh | FluxOR thallium flux fluorescence | inhibition, % at 10 µM | 4,900 compounds, 43% hits;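 active = thallium signal inhibited by more than 5 SD of the compound-free buffer control wells, on both duplicate plates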
Kir2-1 spec – mouse Kir2.1 channel inhibition, confirmation, selectivity assay for KCNK9 modulator project, cell-based, HEK293, thallium flux; shares compounds with KCNK9 inh; Kir2.1 cells, FluxOR thallium flux fluorescence; inhibition, % at 10 µM; 4,900 compounds, 4% hits; AID 492993, 2010;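 active = thallium signal drop more than 5 SD beyond the mean of the no-compound control wells, seen in both duplicate plates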;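 note: signal is fluorescence rise after thallium addition divided by baseline fluorescence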
KCNK9 uninduced – thallium flux in non-induced HEK293 cells, confirmation, counter-screen for KCNK9 inhibitor project, cell-based, second counter screen, non-induced KCNK9-HEK293; shares compounds with KCNK9 inh; FluxOR thallium flux; inhibition, % at 10 µM; 4,900 compounds, 40% hits; AID 492997, 2010;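 active = thallium signal drop beyond 5 SD of the untreated control mean, on both duplicate plates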
A number is an active result. This is a sample that favours compounds with a hit; in the whole collection about 3.7% have one here.

COC(=O)c1ccc(C(=O)OC)c(NC(=O)CN(C)Cc2cccc(Cl)c2Cl)c1 was read as KCNQ1 pot inactive, hERG protect inactive, Kir21 inh inactive, KCNK9 inh -11.8, KCNK3 inh inactive, KCNQ1 block inactive, KCNK9 inh conf 80.0%, Kir2-1 spec inactive and KCNK9 uninduced 46.0%.
Screening C=CCc1ccc(OCCCOc2ccc(C)c(C)c2)c(OC)c1 returned KCNQ1 pot inactive, hERG protect inactive, Kir21 inh inactive, KCNK9 inh inactive, KCNK3 inh inactive, KCNQ1 block inactive, KCNK9 inh conf inactive, Kir2-1 spec inactive and KCNK9 uninduced inactive.
For COc1ccc(Cl)cc1NC(=O)C(C)N(C)Cc1cccc(Cl)c1Cl (stereo not drawn) the results were KCNQ1 pot inactive, hERG protect inactive, Kir21 inh inactive, KCNK9 inh -13.3, KCNK3 inh inactive, KCNQ1 block inactive, KCNK9 inh conf 75.5%, Kir2-1 spec inactive and KCNK9 uninduced 52.0%.
N#Cc1nc(Cc2cccc3ccccc23)oc1NCC1CCCO1 (stereo not drawn) was read as KCNQ1 pot inactive, hERG protect inactive, Kir21 inh inactive, KCNK9 inh inactive, KCNK3 inh inactive and KCNQ1 block inactive.
For O=C(Nc1cccc(-c2cccc(F)c2)c1)C1CCN(CC2CCOC2)CC1 (stereo not drawn) the results were KCNQ1 pot inactive, hERG protect inactive, Kir21 inh inactive, KCNK9 inh inactive, KCNK3 inh inactive and KCNQ1 block inactive.
For CCC1(CC)NC(=O)N(CC(=O)Nc2ccc(C)cc2C)C1=O the results were KCNK3 inh inactive.
Cc1cc(=O)[nH]c(SC(C)C(=O)Nc2cccc3ccccc23)n1 (stereo not drawn) was read as KCNQ1 pot inactive, hERG protect inactive, Kir21 inh inactive, KCNK9 inh inactive, KCNK3 inh inactive and KCNQ1 block inactive.
For CCCN(CCC)C(=O)CC(c1ccccc1)c1cc(Br)ccc1O (stereo not drawn) the results were KCNQ1 pot inactive, hERG protect inactive, Kir21 inh inactive, KCNK9 inh -13, KCNK3 inh inactive, KCNQ1 block inactive, KCNK9 inh conf 36%, Kir2-1 spec inactive and KCNK9 uninduced 40%.
Screening CC(C)Cn1c(SC(C)C(=O)Nc2ccc3c(c2)OCCO3)nc2ccccc2c1=O (stereo not drawn) returned KCNQ1 pot inactive, hERG protect inactive, Kir21 inh inactive, KCNK9 inh -8.5, KCNK3 inh inactive, KCNQ1 block inactive, KCNK9 inh conf inactive, Kir2-1 spec inactive and KCNK9 uninduced inactive.
`CCOc1ccc(/C=C2\SC(=S)N(NS(=O)(=O)c3ccc(C)cc3)C2=O)cc1OC` gave KCNQ1 pot inactive, hERG protect inactive, Kir21 inh inactive, KCNK9 inh inactive, KCNK3 inh inactive, KCNQ1 block inactive, KCNK9 inh conf inactive, Kir2-1 spec inactive and KCNK9 uninduced inactive.
`O=C(NC12CC3CC(CC(C3)C1)C2)c1cc(F)c(F)c(F)c1F` gave KCNQ1 pot inactive, hERG protect inactive, Kir21 inh inactive, KCNK9 inh inactive, KCNK3 inh inactive, KCNQ1 block inactive, KCNK9 inh conf inactive, Kir2-1 spec inactive and KCNK9 uninduced inactive.
`CCCCCCc1cc2cc(-c3nnc(-c4ccccc4O)o3)c(=O)oc2cc1O` gave KCNQ1 pot inactive, hERG protect inactive, Kir21 inh inactive, KCNK9 inh inactive, KCNK3 inh inactive and KCNQ1 block inactive.
`O=C(CNS(=O)(=O)c1ccccc1)N1CCN(Cc2ccccc2)CC1` gave KCNQ1 pot inactive, hERG protect inactive, Kir21 inh inactive, KCNK9 inh inactive, KCNK3 inh inactive and KCNQ1 block inactive.
For CC(=O)c1cc(CN2CCN(Cc3ccccc3)C(CCO)C2)cs1 (stereo not drawn) the results were KCNQ1 pot inactive, hERG protect inactive, Kir21 inh inactive, KCNK9 inh inactive, KCNK3 inh inactive and KCNQ1 block inactive.
COc1cccc(-c2ccc(SCc3ccccn3)nn2)c1 was read as KCNQ1 pot inactive, hERG protect inactive, Kir21 inh inactive, KCNK9 inh inactive, KCNK3 inh inactive, KCNQ1 block inactive, KCNK9 inh conf inactive, Kir2-1 spec inactive and KCNK9 uninduced inactive.
`CC1Cc2ccccc2N1S(=O)(=O)c1cccc(C(=O)NCCCO)c1` (stereo not drawn) gave KCNQ1 pot inactive, hERG protect inactive, Kir21 inh inactive, KCNK9 inh inactive, KCNK3 inh inactive and KCNQ1 block inactive.
COc1ccc(OC)c(S(=O)(=O)N2CCC(C(=O)Nc3cc(C)ccc3C)CC2)c1 was read as KCNQ1 pot inactive, hERG protect inactive, Kir21 inh inactive, KCNK9 inh -10, KCNK3 inh inactive, KCNQ1 block inactive, KCNK9 inh conf inactive, Kir2-1 spec inactive and KCNK9 uninduced inactive.
Screening COCCCN(C(=O)CC1OC(=O)c2ccccc21)c1c(N)n(Cc2ccccc2)c(=O)[nH]c1=O (stereo not drawn) returned KCNQ1 pot inactive, hERG protect inactive, Kir21 inh inactive, KCNK9 inh inactive, KCNK3 inh inactive and KCNQ1 block inactive.
Screening CCCCCCCCC/C(=N\O)c1ccccn1 returned KCNQ1 pot inactive, hERG protect inactive, Kir21 inh inactive, KCNK9 inh -15, KCNK3 inh inactive, KCNQ1 block 7, KCNK9 inh conf 41%, Kir2-1 spec inactive and KCNK9 uninduced 50%.
For O=C(NC1CCCC1)c1sc(=S)n2c1[nH]c(=O)c1ccccc12 the results were KCNQ1 pot inactive, hERG protect inactive, Kir21 inh inactive, KCNK9 inh inactive, KCNK3 inh inactive and KCNQ1 block inactive.
`O=C(Cc1ccc(Br)cc1)N(Cc1ccccc1)c1ccccn1` gave KCNQ1 pot inactive, hERG protect inactive, Kir21 inh inactive, KCNK9 inh inactive, KCNK3 inh inactive and KCNQ1 block inactive.
Screening COc1ccc(C(=O)/C=C(\C)NCc2ccc3c(c2)OCO3)cc1 returned KCNQ1 pot inactive, hERG protect inactive, Kir21 inh inactive, KCNK9 inh inactive, KCNK3 inh inactive, KCNQ1 block inactive, KCNK9 inh conf inactive, Kir2-1 spec inactive and KCNK9 uninduced inactive.
Screening Cc1ccc(C(=O)Nc2ccc(N3CCOCC3)nc2)cc1 returned KCNQ1 pot inactive, hERG protect inactive, Kir21 inh inactive, KCNK9 inh inactive, KCNK3 inh inactive and KCNQ1 block inactive.
